These results are taken from ChEMBL document CHEMBL1687765, “NagZ inactivation prevents and reverts beta-lactam resistance, driven by AmpD and PBP 4 mutations, in Pseudomonas aeruginosa” (2010).

In brackets after ≈: the same amount, converted by molar mass. Activity calls are given as the source filed them. The rule behind the calls is not given here.

The test system of experiment [1] is Pseudomonas aeruginosa. As to the kind of experiment: Antimicrobial activity against Pseudomonas aeruginosa PAO1 by broth microdilution method. In kind it is functional. An outline of the steps:
(§1)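 Broth microdilution MICs of ceftazidime, aztreonam and piperacillin in 100 μl cation-adjusted Mueller-Hinton broth, with or without NagZ inhibitor PUGNAc at 0.5 mM or 5 mM; measurements in triplicate.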
On the technique in general: Dilution methods test growth across graded concentrations, often in twofold steps.

Experiment [2] concerns Pseudomonas aeruginosa. As to the kind of experiment: Antimicrobial activity against ampD::lox gene-deficient Pseudomonas aeruginosa PAO1 by broth microdilution method. In kind it is functional. The essentials: as §1
The subject of experiment [3] is Pseudomonas aeruginosa. Kind of experiment: Antimicrobial activity against dacB::lox gene-deficient Pseudomonas aeruginosa PAO1 by broth microdilution method. In kind it is functional. An outline of the steps: as §1
Experiment [4] concerns Pseudomonas aeruginosa. Kind of experiment: Antimicrobial activity against ampD::lox gene-deficient Pseudomonas aeruginosa PAO1 harboring dacB gene by broth microdilution method. The format is functional. The essentials:
as §1

Experiment [5] concerns Pseudomonas aeruginosa. As to the kind of experiment: Antimicrobial activity against Pseudomonas aeruginosa PAO1 by broth microdilution method in presence of 0.5 mM NagZ inhibitor PUGNAc. In kind it is functional. The essentials:
as §1

In experiment [6] the test system is Pseudomonas aeruginosa. Kind of experiment: Antimicrobial activity against ampD::lox gene-deficient Pseudomonas aeruginosa PAO1 by broth microdilution method in presence of 0.5 mM NagZ inhibitor PUGNAc. The format is functional. An outline of the steps:
as §1

Experiment [7] relates to Pseudomonas aeruginosa. Kind of experiment: Antimicrobial activity against dacB::lox gene-deficient Pseudomonas aeruginosa PAO1 by broth microdilution method in presence of 0.5 mM NagZ inhibitor PUGNAc. The format is functional. The essentials: as §1
Experiment [8] has as its system Pseudomonas aeruginosa. As to the kind of experiment: Antimicrobial activity against ampD::lox gene-deficient Pseudomonas aeruginosa PAO1 harboring dacB gene by broth microdilution method in presence of 0.5 mM NagZ inhibitor PUGNAc. The format is functional. An outline of the steps: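 MICs of ceftazidime, aztreonam and piperacillin determined by broth microdilution in cation-adjusted Mueller-Hinton broth, with 0.5 mM of the N-acetyl-β-glucosaminidase (NagZ) inhibitor PUGNAc added alongside the β-lactam and untreated controls run in parallel; all measurements performed in triplicate.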

The subject of experiment [9] is Pseudomonas aeruginosa. Kind of experiment: Antimicrobial activity against Pseudomonas aeruginosa PAO1 by broth microdilution method in presence of 5 mM NagZ inhibitor PUGNAc. In kind it is functional. An outline of the steps: as §1
The test system of experiment [10] is Pseudomonas aeruginosa. As to the kind of experiment: Antimicrobial activity against ampD::lox gene-deficient Pseudomonas aeruginosa PAO1 by broth microdilution method in presence of 5 mM NagZ inhibitor PUGNAc. The format is functional. The essentials: as §1
Experiment [11] has as its system Pseudomonas aeruginosa. Kind of experiment: Antimicrobial activity against dacB::lox gene-deficient Pseudomonas aeruginosa PAO1 by broth microdilution method in presence of 5 mM NagZ inhibitor PUGNAc. In kind it is functional. An outline of the steps: as §1
Experiment [12] has as its system Pseudomonas aeruginosa. Kind of experiment: Antimicrobial activity against ampD::lox gene-deficient Pseudomonas aeruginosa PAO1 harboring dacB gene by broth microdilution method in presence of 5 mM NagZ inhibitor PUGNAc. The format is functional. The essentials: as §1
The subject of experiment [13] is Pseudomonas aeruginosa. Kind of experiment: Antimicrobial activity against nagZ::lox gene-deficient Pseudomonas aeruginosa PAO1 by Etest method. The format is functional. The essentials:
(§2)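 MICs read from Etest strips on Mueller-Hinton agar per manufacturer's instructions; agents ceftazidime, cefepime, aztreonam, piperacillin, piperacillin-tazobactam, imipenem and meropenem.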

Experiment [14] relates to Pseudomonas aeruginosa. As to the kind of experiment: Antimicrobial activity against ampD::lox gene-deficient Pseudomonas aeruginosa PAO1 by Etest method. The format is functional. An outline of the steps: as §2
For experiment [15], the system named is Pseudomonas aeruginosa. Kind of experiment: Antimicrobial activity against dacB::lox gene-deficient Pseudomonas aeruginosa PAO1 by Etest method. The format is functional. The essentials:
as §2

Experiment [16] relates to Pseudomonas aeruginosa. Kind of experiment: Antimicrobial activity against ampD::lox gene-deficient Pseudomonas aeruginosa PAO1 harboring dacB gene by Etest method. The format is functional. The essentials: as §2
Experiment [17] has as its system Pseudomonas aeruginosa. Kind of experiment: Antimicrobial activity against ampD::lox, ampDh2::lox and ampDh3::lox gene-deficient Pseudomonas aeruginosa PAO1 by Etest method. The format is functional. An outline of the steps:
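Etest strips on Mueller-Hinton agar, read per manufacturer's recommendations; P. aeruginosa PAO1 triple mutant deficient in ampD, ampDh2 and ampDh3 (lox deletions). Agents tested by Etest: ceftazidime, cefepime, aztreonam, piperacillin, piperacillin-tazobactam, imipenem, meropenem.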

Experiment [18] has as its system Pseudomonas aeruginosa. Kind of experiment: Antimicrobial activity against ampD::lox, ampDh2::lox,ampDh3::lox and nagZ::lox gene-deficient Pseudomonas aeruginosa PAO1 by Etest method. The format is functional. An outline of the steps: as §2
The test system of experiment [19] is Pseudomonas aeruginosa. Kind of experiment: Antimicrobial activity against ampR::lox gene-deficient Pseudomonas aeruginosa PAO1 by Etest method. The format is functional. The essentials:
as §2

Experiment [20] has as its system Pseudomonas aeruginosa. As to the kind of experiment: Antimicrobial activity against ampC::lox gene-deficient Pseudomonas aeruginosa PAO1 by Etest method. The format is functional. The essentials: as §2
Experiment [21] relates to Pseudomonas aeruginosa. Kind of experiment: Antimicrobial activity against Pseudomonas aeruginosa PAO1 by Etest method. The format is functional. An outline of the steps: as §2
In experiment [22] the test system is Pseudomonas aeruginosa. Kind of experiment: Antimicrobial activity against ampD::lox and nagZ::lox gene-deficient Pseudomonas aeruginosa PAO1 by Etest method. The format is functional. An outline of the steps: as §2
The test system of experiment [23] is Pseudomonas aeruginosa. Kind of experiment: Antimicrobial activity against ampD::lox and nagZ::lox gene-deficient Pseudomonas aeruginosa PAO1 harboring dacB gene by Etest method. The format is functional. An outline of the steps:
as §2

The test system of experiment [24] is Pseudomonas aeruginosa. As to the kind of experiment: Antimicrobial activity against Pseudomonas aeruginosa PAO1 at 1 ug/ml. The format is functional, organism-based. The essentials: (§3)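 Population analysis: serial dilutions of overnight MH broth cultures plated on MH agar with 0, 0.5, 1, 2, 4, 8 or 16 μg/ml ceftazidime; colonies counted after 24 h as CFU at each concentration; triplicate, mean ± standard deviation.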

Experiment [25] has as its system Pseudomonas aeruginosa. Kind of experiment: Antimicrobial activity against nagZ::lox gene-deficient Pseudomonas aeruginosa PAO1 at 1 ug/ml. In kind it is functional, organism-based. An outline of the steps: as §3

What is called MIC is the lowest concentration that inhibits growth of the organism. Take `C[C@H]1[C@H](NC(=O)/C(=N\OC(C)(C)C(=O)O)c2csc(N)n2)C(=O)N1S(=O)(=O)O` [AZTREONAM]: the MIC turned out to be 3 µg/mL (≈ 6.89 µM) with Pseudomonas aeruginosa [1]; 6 µg/mL (≈ 13.8 µM) in the experiment with Pseudomonas aeruginosa [2]; 12 µg/mL (≈ 27.6 µM) against Pseudomonas aeruginosa [3]; 32 µg/mL (≈ 73.5 µM) against Pseudomonas aeruginosa [4]; 3 µg/mL in the experiment with Pseudomonas aeruginosa [5]; 3 µg/mL in the experiment with Pseudomonas aeruginosa [6]. Besides, the MIC worked out at 4 µg/mL in the experiment on Pseudomonas aeruginosa [7]; 32 µg/mL in the experiment on Pseudomonas aeruginosa [8]; 3 µg/mL with Pseudomonas aeruginosa [9]; 3 µg/mL with Pseudomonas aeruginosa [10]; 3 µg/mL in the experiment on Pseudomonas aeruginosa [11]; 24 µg/mL in the experiment with Pseudomonas aeruginosa [12]. Further, the minimal inhibitory concentration (MIC) worked out at 4 µg/mL (≈ 9.19 µM) in the experiment with Pseudomonas aeruginosa [13]; 12 µg/mL (≈ 27.6 µM) against Pseudomonas aeruginosa [14]; 24 µg/mL (≈ 55.1 µM) in the experiment with Pseudomonas aeruginosa [15]; 64 µg/mL (≈ 147 µM) against Pseudomonas aeruginosa [16]; 32 µg/mL (≈ 73.5 µM) with Pseudomonas aeruginosa [17]; 8 µg/mL (≈ 18.4 µM) against Pseudomonas aeruginosa [18]. Moreover, the figures for the MIC in the experiment with Pseudomonas aeruginosa [19] and with Pseudomonas aeruginosa [20] were 4 µg/mL (≈ 9.19 µM) and 2 µg/mL (≈ 4.59 µM), respectively.

For the compound `CO/N=C(\C(=O)N[C@@H]1C(=O)N2C(C(=O)[O-])=C(C[N+]3(C)CCCC3)CS[C@H]12)c1csc(N)n1` [CEFEPIME], the MIC in the experiment with Pseudomonas aeruginosa [21] was found to be 1.5 µg/mL (≈ 3.12 µM); in the experiment with Pseudomonas aeruginosa [13], 1.5 µg/mL (≈ 3.12 µM); in the experiment on Pseudomonas aeruginosa [22] it was 1.5 µg/mL (≈ 3.12 µM); in the experiment with Pseudomonas aeruginosa [15] it was 12 µg/mL (≈ 25 µM); in the experiment on Pseudomonas aeruginosa [16] it was 48 µg/mL (≈ 99.9 µM); in the experiment with Pseudomonas aeruginosa [23] it was 3 µg/mL (≈ 6.24 µM). Besides, the results for the MIC in the experiment on Pseudomonas aeruginosa [18], with Pseudomonas aeruginosa [19] and against Pseudomonas aeruginosa [20] were 3 µg/mL (≈ 6.24 µM), 2 µg/mL (≈ 4.16 µM) and 1 µg/mL (≈ 2.08 µM), respectively.

Turning to `CC(C)(O/N=C(\C(=O)N[C@@H]1C(=O)N2C(C(=O)[O-])=C(C[n+]3ccccc3)CS[C@H]12)c1csc(N)n1)C(=O)O` [CEFTAZIDIME], the MIC in the experiment on Pseudomonas aeruginosa [1] came to 2 µg/mL (≈ 3.66 µM); against Pseudomonas aeruginosa [2], 8 µg/mL (≈ 14.6 µM); against Pseudomonas aeruginosa [3] it was 24 µg/mL (≈ 43.9 µM); against Pseudomonas aeruginosa [4], 96 µg/mL (≈ 176 µM); in the experiment on Pseudomonas aeruginosa [5], 2 µg/mL; in the experiment on Pseudomonas aeruginosa [6], 4 µg/mL. In addition, the MIC in the experiment on Pseudomonas aeruginosa [7] came out at 8 µg/mL; in the experiment with Pseudomonas aeruginosa [8] it was 64 µg/mL; with Pseudomonas aeruginosa [9] it was 2 µg/mL; in the experiment on Pseudomonas aeruginosa [10] it was 4 µg/mL; in the experiment with Pseudomonas aeruginosa [11], 6 µg/mL; in the experiment on Pseudomonas aeruginosa [12], 64 µg/mL. Further, the MIC against Pseudomonas aeruginosa [21] was found to be 1.5 µg/mL (≈ 2.74 µM); in the experiment with Pseudomonas aeruginosa [13] it was 1 µg/mL (≈ 1.83 µM); against Pseudomonas aeruginosa [14] it was 8 µg/mL (≈ 14.6 µM); with Pseudomonas aeruginosa [22], 2 µg/mL (≈ 3.66 µM); against Pseudomonas aeruginosa [15], 24 µg/mL (≈ 43.9 µM); with Pseudomonas aeruginosa [16], 96 µg/mL (≈ 176 µM). The MIC in the experiment with Pseudomonas aeruginosa [23] came to 4 µg/mL (≈ 7.32 µM); in the experiment with Pseudomonas aeruginosa [17], 32 µg/mL (≈ 58.5 µM); in the experiment on Pseudomonas aeruginosa [18], 3 µg/mL (≈ 5.49 µM); in the experiment with Pseudomonas aeruginosa [19] it was 2 µg/mL (≈ 3.66 µM); in the experiment with Pseudomonas aeruginosa [20], 1 µg/mL (≈ 1.83 µM). Besides, the outcome in the experiment on Pseudomonas aeruginosa [24] and with Pseudomonas aeruginosa [25] was Active.
